Screens from PubChem BioAssay.
This is a sample that favours compounds with a hit; in the whole collection about 4% have one here.
CHOP UPR activ – activators of apoptotic arm of unfolded protein response (CHOP) | activation, % at 10 µM | 330,000 compounds, 0.34% hits | AID 449763 | CHO-CHOP luciferase reporter, UPR activation, luminescence; percent of tunicamycin response over DMSO baseline;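 active = at 10 µM dose, activation of 40% or more, normalized to positive control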;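 also: 100% = tunicamycin at 10 µg/mL and 0% = DMSO alone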
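Assay system: CHO cells with stable CHOP pathway luciferase reporter; Buffer or medium: F12 plus 10% serum; Times: 16-18 h cell attachment, then 6 h compound exposure, 37 °C; Signal: luciferase luminescence; Read-out basis: percent activation relative to tunicamycin control; Control set: tunicamycin high control, DMSO low control.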
Mdm2-MdmX inh – disrupts the human Mdm2-MdmX interaction; AID 485346; SaOS-2 split-luciferase Mdm2/MdmX complementation, luminescence; 330,000 compounds, 3% hits; inhibition, % at 8 µM; O15151+Q00987;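 active = inhibition of at least 50% at 8 µM in the primary screen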
Target sequence (O15151 whole entry, looked up): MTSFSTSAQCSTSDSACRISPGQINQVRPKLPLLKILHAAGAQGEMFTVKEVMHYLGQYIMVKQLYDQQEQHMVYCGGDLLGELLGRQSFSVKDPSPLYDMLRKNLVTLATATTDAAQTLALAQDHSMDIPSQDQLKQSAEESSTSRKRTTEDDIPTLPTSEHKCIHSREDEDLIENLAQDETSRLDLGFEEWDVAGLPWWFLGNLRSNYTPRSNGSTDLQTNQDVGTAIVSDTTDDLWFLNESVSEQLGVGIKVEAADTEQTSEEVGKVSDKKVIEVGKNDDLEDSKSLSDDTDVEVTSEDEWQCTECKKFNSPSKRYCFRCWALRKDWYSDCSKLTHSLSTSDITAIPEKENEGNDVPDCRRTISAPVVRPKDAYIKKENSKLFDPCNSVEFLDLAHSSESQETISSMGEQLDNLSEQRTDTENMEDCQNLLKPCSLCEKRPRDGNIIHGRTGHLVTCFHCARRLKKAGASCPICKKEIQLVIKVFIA
Target sequence (Q00987 whole entry, looked up): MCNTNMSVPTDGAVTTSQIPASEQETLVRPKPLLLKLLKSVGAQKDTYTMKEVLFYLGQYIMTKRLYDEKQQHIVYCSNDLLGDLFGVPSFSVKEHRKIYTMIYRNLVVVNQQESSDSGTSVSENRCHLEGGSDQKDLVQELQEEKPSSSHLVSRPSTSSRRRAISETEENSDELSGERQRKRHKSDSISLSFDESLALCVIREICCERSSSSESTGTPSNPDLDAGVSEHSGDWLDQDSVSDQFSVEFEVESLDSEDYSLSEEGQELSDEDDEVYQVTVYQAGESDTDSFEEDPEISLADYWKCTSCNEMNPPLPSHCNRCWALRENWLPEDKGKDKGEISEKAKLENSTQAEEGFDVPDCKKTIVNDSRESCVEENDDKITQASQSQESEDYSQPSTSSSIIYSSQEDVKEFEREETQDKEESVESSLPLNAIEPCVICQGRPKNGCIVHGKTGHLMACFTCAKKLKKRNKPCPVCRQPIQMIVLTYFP
XBP1 UPR activ – activators of adaptive arm of unfolded protein response (XBP1); AID 463104; activation, % at 20 µM; 330,000 compounds, 0.33% hits; CHO-XBP1 luciferase reporter, IRE1-XBP1 UPR activation, luminescence; percent of tunicamycin response, DMSO as zero;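 active = versus positive control, 20 µM dose yields 30% or more activation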;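 also: 100% = tunicamycin at 10 µg/mL and 0% = DMSO only wells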
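Signal: luciferase luminescence; Assay system: CHO-XBP1 luciferase reporter cells; Amount: one thousand reporter cells per well; Dosing: 20 µM single concentration, DMSO 1%; Benchmarks: high control tunicamycin 10 µg/mL final, low control DMSO vehicle only; Schedule: 6 h compound exposure at 37 °C, 5% CO2; Evaluation: percent activation relative to tunicamycin reference.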
ABHD5 PLIN5 PPI – ABHD5-PLIN5 protein interaction inhibition. Split G. princeps luciferase complementation, luminescence, 4 h. 360,000 compounds, 0.78% hits. Q00G26+Q8WTS1. inhibition, % at 4 µM;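 active = inhibition above the mean inhibition across every tested compound plus 3 SD, cut at about 22% in these data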;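 also: 0% = DMSO only wells and the 100% control is not disclosed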
Granule exo inh – lytic granule exocytosis inhibition; inhibition, % at 10 µM; TALL-104 LAMP-1 surface exposure, flow cytometry; cells stimulated with thapsigargin and PMA; 360,000 compounds, 0.66% hits;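 active = inhibition above about 55%, limit read from the data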
Starred values were filed as active, the others as inactive.

`NC(=O)C1(N2CCCCC2)CCN(C(=S)Nc2ccc(F)cc2)CC1` gave CHOP UPR activ 1, Mdm2-MdmX inh 19, XBP1 UPR activ 0, ABHD5 PLIN5 PPI 10 and Granule exo inh -1.
For O=C(CSc1nc(=O)n2ccccc2n1)Nc1cccc2ccccc12 the results were CHOP UPR activ -3, Mdm2-MdmX inh -27, XBP1 UPR activ -5, ABHD5 PLIN5 PPI 9 and Granule exo inh 19.
Screening S=c1[nH]nc(-c2ccc(Cl)cc2)n1/N=C/c1ccco1 returned CHOP UPR activ -2, Mdm2-MdmX inh -7, XBP1 UPR activ 2, ABHD5 PLIN5 PPI -13 and Granule exo inh -9.
`O=C(CCN1C(=O)/C(=C\c2cccc(Br)c2)SC1=S)NCCCN1CCOCC1` gave CHOP UPR activ 0, Mdm2-MdmX inh 21, XBP1 UPR activ 1, ABHD5 PLIN5 PPI -20 and Granule exo inh 75*.
NNC(=O)c1ccccc1OCCOc1ccccc1 was read as CHOP UPR activ 3, Mdm2-MdmX inh 25, XBP1 UPR activ -1, ABHD5 PLIN5 PPI 3 and Granule exo inh 59*.
`O=c1c(O[C@H]2O[C@@H](CO)[C@H](O)[C@@H](O)[C@@H]2O)c(-c2ccc(O)cc2)oc2cc(O)cc(O)c12` gave CHOP UPR activ -1, Mdm2-MdmX inh 12, XBP1 UPR activ 2, ABHD5 PLIN5 PPI -3 and Granule exo inh 68*.
Screening Cc1ccccc1OCc1nnc(SCC(=O)Nc2ccc3nc(SCC(=O)NC(C)(C)C)sc3c2)n1C returned CHOP UPR activ -3, Mdm2-MdmX inh 42, XBP1 UPR activ -8, ABHD5 PLIN5 PPI 5 and Granule exo inh 77*.
For COc1ccc(CCN2C(=O)C=CC2=O)cc1OC the results were ABHD5 PLIN5 PPI 53* and Granule exo inh 26.
Screening CC(C)C(=O)N(c1ccc2oc(=O)sc2c1)S(=O)(=O)c1cccs1 returned CHOP UPR activ 0, Mdm2-MdmX inh 1, XBP1 UPR activ -1, ABHD5 PLIN5 PPI 30* and Granule exo inh 2.
For O=C1c2cccc3cccc(c23)C(=O)C1(O)O the results were CHOP UPR activ 3, Mdm2-MdmX inh 13, XBP1 UPR activ 0, ABHD5 PLIN5 PPI -22 and Granule exo inh 71*.
For CC1(C)CC(Nc2ccc(Nc3ccccc3)cc2)CC(C)(C)N1 the results were ABHD5 PLIN5 PPI 9 and Granule exo inh 83*.
CCOc1ccccc1-c1c2cc(O)c(=O)cc-2oc2cc(O)c(O)cc12 was read as ABHD5 PLIN5 PPI 27* and Granule exo inh -1.
`N#Cc1ccc(NC(=O)Nc2cccc(C#N)c2)cc1` gave ABHD5 PLIN5 PPI -6 and Granule exo inh 34.
N#C/C(=C\c1ccc(O)c(O)c1)C(=O)NCCc1ccccc1 was read as CHOP UPR activ 223*, Mdm2-MdmX inh 10, XBP1 UPR activ 16, ABHD5 PLIN5 PPI 0 and Granule exo inh 20.
For Cc1ccc(Oc2nc3ccccn3c(=O)c2/C=C(\C#N)C(=O)NC2CCS(=O)(=O)C2)cc1 (centres undefined) the results were CHOP UPR activ 1, Mdm2-MdmX inh 0, XBP1 UPR activ 0, ABHD5 PLIN5 PPI 10 and Granule exo inh 74*.
COCCNS(=O)(=O)c1ccc2c(c1)Cc1cc(S(=O)(=O)NCCOC)ccc1-2 was read as CHOP UPR activ 2, Mdm2-MdmX inh 11, XBP1 UPR activ -6, ABHD5 PLIN5 PPI 0 and Granule exo inh 1.
O=Cc1cnc2ccccc2c1-c1ccccc1 was read as CHOP UPR activ 2, Mdm2-MdmX inh 16, XBP1 UPR activ 3, ABHD5 PLIN5 PPI 2 and Granule exo inh 80*.
For Cc1cc(N2CCOCC2)n2ncc(-c3ccccc3Cl)c2n1 the results were ABHD5 PLIN5 PPI 5 and Granule exo inh -13.
For Cc1ccc(-n2nnnc2SCC(=O)NNC(=O)c2ccco2)cc1C the results were CHOP UPR activ 0, Mdm2-MdmX inh -16, XBP1 UPR activ -2, ABHD5 PLIN5 PPI 0 and Granule exo inh -5.
Screening COc1ccc(-c2oc(=O)c3cc(OC)c(OC)cc3c2/C=C/c2ccc(F)cc2)cc1 returned CHOP UPR activ 4, Mdm2-MdmX inh 29, XBP1 UPR activ -1, ABHD5 PLIN5 PPI -6 and Granule exo inh -11.
For COc1ccccc1C1CC(c2c(-c3ccccc3)c3cc(Cl)ccc3[nH]c2=O)=NN1S(C)(=O)=O (centres undefined) the results were CHOP UPR activ -1, Mdm2-MdmX inh 37, XBP1 UPR activ 4, ABHD5 PLIN5 PPI 8 and Granule exo inh 12.
Cc1ccc(S(=O)(=O)N(C(=O)c2ccncc2)c2ccc(OC(=O)c3ccncc3)c3ccccc23)cc1 was read as CHOP UPR activ 14, Mdm2-MdmX inh 8, XBP1 UPR activ -2, ABHD5 PLIN5 PPI 19 and Granule exo inh 118*.
Screening O=C(O)c1ccc(-c2ccc(/C=C3\NC(=O)N(Cc4ccc(Cl)cc4)C3=O)o2)cc1Cl returned CHOP UPR activ 0, Mdm2-MdmX inh -5, XBP1 UPR activ -1, ABHD5 PLIN5 PPI 28* and Granule exo inh 0.
`COc1ccc(NC(=O)N(C)C[C@H]2OCc3cnnn3CCCC(=O)N([C@H](C)CO)C[C@@H]2C)cc1` gave ABHD5 PLIN5 PPI -1 and Granule exo inh -1.
Screening N#Cc1c(N2CCCC2)nc(N)c2c(N)nc(N3CCCC3)cc12 returned CHOP UPR activ 5, Mdm2-MdmX inh 22, XBP1 UPR activ 18, ABHD5 PLIN5 PPI -25 and Granule exo inh 60*.
`O=C(CN(C(=O)c1csnn1)c1cccc2c1CCCC2)NC1CCCC1` gave CHOP UPR activ 0, Mdm2-MdmX inh 1, XBP1 UPR activ -2, ABHD5 PLIN5 PPI -1 and Granule exo inh -3.
CC1C/C(=N\Nc2ccc(S(N)(=O)=O)cc2[N+](=O)[O-])CC(C)(C)C1 (centres undefined) was read as CHOP UPR activ 0, Mdm2-MdmX inh 7, XBP1 UPR activ 4, ABHD5 PLIN5 PPI -5 and Granule exo inh -2.
`Cc1ccc(-c2nn(-c3ccccc3)cc2C=C2SC(=S)N(CCS(=O)(=O)O)C2=O)cc1` gave ABHD5 PLIN5 PPI 9 and Granule exo inh -2.
`CCN(c1ccccc1)S(=O)(=O)c1ccc(C(=O)NC2CCCCC2)cc1` gave ABHD5 PLIN5 PPI -10 and Granule exo inh 27.
`O=C(Cc1ccc(Cl)cc1)Nc1ncccn1` gave CHOP UPR activ 0, Mdm2-MdmX inh -4, XBP1 UPR activ 5, ABHD5 PLIN5 PPI 2 and Granule exo inh 3.
`N#Cc1ccc2sn(-c3ccccc3)c(=O)c2c1` gave ABHD5 PLIN5 PPI 34* and Granule exo inh 52.
Screening COc1cc(/C=C(/C#N)C(=O)c2c(C)[nH]c3ccccc23)ccc1OCC#N returned CHOP UPR activ 2, Mdm2-MdmX inh -9, XBP1 UPR activ 1, ABHD5 PLIN5 PPI 3 and Granule exo inh 57*.
CCOc1ccc(Cl)cc1-c1cc(C(=O)NCc2cc(C(F)(F)F)cc(C(F)(F)F)c2)[nH]n1 was read as ABHD5 PLIN5 PPI 11 and Granule exo inh 2.
